CAL PDZ FP-1: human CAL PDZ-peptide interaction inhibition. Q9HD26. purified CAL PDZ, TMR-peptide fluorescence polarization, 1 h. inhibition, % at 20 µM. hit rate 0.02% among 330,000. AID 504414;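 active = highest replicate inhibition of at least 40%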;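 note: plate controls were DMSO neutral control wells for no effect and unlabeled competitor peptide control wells for full effect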
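System: purified tagged CAL PDZ domain construct (CerCALP). Schedule: 1 h incubation at room temperature before polarization reading. Medium: 25 mM sodium phosphate pH 7.4, 150 mM NaCl, TCEP, IgG, Thesit. Read-out: percent inhibition from loss of millipolarization. Measured by: FP readout, S and P plane fluorescence. Probe or stimulus: fluorescent TMR peptide probe.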
CaV13 ICDI inh: Primary screen for inhibitors of IQ motif and Ca2+-dependent inactivation inhibitor domain binding in CACNA1D, Förster resonance energy transfer in living cells, …. HEK cells, CFP/YFP FRET ICDI-IQ, plate reader, 10 min; percent FRET-ratio fall versus neutral wells. inhibition, % at 12.3 µM. hit rate 0.098% among 340,000;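 active = mean replicate inhibition of at least 30% and at least 1% of replicates passing that level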;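 note: 0% = median of the neutral control wells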
CAL PDZ FP-2: inhibitors of human CAL PDZ peptide binding. Q9HD26. purified CAL PDZ, TMR-peptide fluorescence polarization, 1 h. inhibition, % at 24.9 µM. hit rate 0.92% among 300,000. AID 602252;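 active = mean inhibition of at least 30% with at least half of replicates also reaching 30%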;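 note: 0% = DMSO neutral control and 100% = excess unlabeled competitor peptide PRC23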
ARNT-TACC3 inh: ARNT/TACC3 interaction disruption | Q9Y6A5 | AlphaScreen His-ARNT PAS-B/GST-TACC3 binding, luminescence; TACC3 fragment carries E629A point mutation | inhibition, % at 9.99 µM | hit rate 0.66% among 390,000;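 active = mean inhibition of replicates at least 50% and at least half of replicates each reaching 50%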;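 note: 0% = complete ARNT plus TACC3 wells and 100% = ARNT alone without TACC3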
Starred values were filed as active, the others as inactive; / = no result shown; + = active, no number. An excerpt weighted towards active compounds, which were near 1.2% of everything screened.

SMILES | CAL PDZ FP-1 | CaV13 ICDI inh | CAL PDZ FP-2 | ARNT-TACC3 inh
CNC[C@@H]1OCCCC[C@@H](C)Oc2ccc(NC(=O)C3CCCCC3)cc2C(=O)N([C@H](C)CO)C[C@@H]1C | / | / | / | -11.9
C=CCN1Cc2ccccc2[C@H]2OC(c3ccc(OCCCO)cc3)=N[C@@]2(CCC(=O)OC(C)(C)C)C1=O | / | / | / | -1.7
Cc1nn(-c2ccccc2)c(C)c1NC(=O)COC(=O)c1ccc(Cl)c(S(N)(=O)=O)c1 | 0.6 | -3.5 | 64.8* | -9.1
COc1cc(/C=N/Nc2nc3ccccc3o2)cc(OC)c1O | 1.2 | -2.7 | 0.1 | 12.9
Cc1ccc(NC(=O)Cc2sc(C)nc2-c2ccc(C)cc2)cc1 | -0.6 | -2.6 | -4.6 | -2.3
CCCCNS(=O)(=O)c1cc(-c2nn(C)c(=O)c3ccccc23)ccc1C | -1.2 | -4.0 | 56.2* | -4.4
CCC(CN(C)C)Oc1cc(NCc2ccccc2)c2ncn(C(C)C)c2c1 (stereo not drawn) | 0.6 | / | 1.2 | 51.3*
O=C(N/N=C/c1c(O)n(-c2ccc(Cl)cn2)c(=O)c2ccccc12)c1ccncc1 | -1.7 | -10.0 | -0.6 | 41.6*
C[C@H](CO)N1C[C@H](C)[C@@H](CN(C)C(=O)Nc2ccc(F)cc2)Oc2ccc(NS(=O)(=O)c3ccc(F)cc3)cc2CC1=O | / | / | / | 8.7
C=CCn1nc([N+](=O)[O-])nc1Sc1cccc2cccnc12 | -0.4 | / | -0.9 | 73.7*
O=C(CCl)N1c2ccccc2CCc2ccccc21 | -15.6 | 4.7 | 45.5* | 8.1
O=C(Nc1cc(F)ccc1F)N[C@H]1C=C[C@@H](CC(=O)N2CCc3ccccc3C2)O[C@@H]1CO | / | / | / | -5.3
COc1cc2c(cc1OC)C(c1cc3cc4c(cc3[nH]c1=O)OCO4)N(C(=O)C1CC1)CC2 (stereo not drawn) | -1.5 | -8.7 | -0.8 | -3.9
C[C@@H]1CN([C@@H](C)CO)C(=O)c2cc(-c3ccc(F)cc3)cnc2O[C@H]1CN(C)C(=O)NC1CCCC1 | / | / | / | -4.8
Cc1ccc(-c2csc3nc(-c4ccncc4)[nH]c(=O)c23)cc1 | -1.4 | 0.0 | -4.4 | -3.8
CN1CCN(c2cc(N3CCN(C(=O)c4ccco4)CC3)c3c4c(onc24)-c2ccccc2C3=O)CC1 | -2.6 | / | -13.8 | 39.8
CCc1noc(C)c1C(=O)N1CCN(S(=O)(=O)c2cccs2)CC1 | -0.1 | -6.3 | 50.3* | -4.1
O=C(COC(=O)c1ccco1)Nc1nnc(-c2ccccc2)o1 | -2.5 | -14.7 | -3.2 | 59.8*
CCCCn1c(N)c(N(C)C(=O)C2CCCC2)c(=O)[nH]c1=O | -0.2 | -3.2 | 42.7* | 0.0
CCN1CCN(C(c2ccc(C(F)(F)F)cc2)c2ccc3cccnc3c2O)CC1 (stereo not drawn) | -1.4 | -4.1 | -5.3 | 79.7*
C[C@@H]1CN([C@H](C)CO)C(=O)c2cccc(N(C)C)c2O[C@H]1CN(C)S(=O)(=O)c1cccs1 | / | / | / | 1.5
COc1ccc(NC(=O)N(C)C[C@H]2OCCCC[C@@H](C)Oc3ccc(NS(=O)(=O)c4cn(C)cn4)cc3C(=O)N([C@H](C)CO)C[C@H]2C)cc1 | / | / | / | -7.3
CC(=O)Nc1cccc(C(=O)N/N=C/c2ccc(F)cc2)c1 | -2.2 | -15.9 | -3.8 | 4.3
Cn1c(N)c(C(=O)COC(=O)Cc2ccc(Br)cc2)c(=O)n(C)c1=O | -2.7 | -6.8 | -2.1 | 16.6
COc1cc(/C=C2/C(=O)N(c3ccc(C(=O)O)cc3)N=C2C)cc(OC)c1O | / | -17.3 | -3.1 | 11.9*
SMILES | CAL PDZ FP-1 | CaV13 ICDI inh | CAL PDZ FP-2 | ARNT-TACC3 inh
COc1ccccc1OCC(O)Cn1nc(C)cc1C (stereo not drawn) | -1.2 | -4.6 | 74.1* | 6.1
COC(=O)CC1C(=O)NCCN1C(=O)c1ccc([N+](=O)[O-])cc1 (stereo not drawn) | -1.2 | -10.1 | 69.6* | 2.8
N#CCC(=O)Nc1nc(-c2ccc3c(c2)OCCO3)cs1 | -0.4 | -15.0 | 74.1* | -1.0
COc1ccc(CNC(=O)C(=O)NCC2OCCN2S(=O)(=O)c2ccc(C)cc2)cc1 (stereo not drawn) | 0.1 | -2.8 | -6.8 | -2.2
COc1cc(COCC(O)CN2CCOCC2)cc(OC)c1OC (stereo not drawn) | -0.2 | -5.2 | 56.1* | -24.8
COc1ccc(OCC(=O)Nc2ccccc2C(=O)N2CCOCC2)cc1 | 18.9 | -6.4 | 51.2* | -4.9
CC(C)C(=O)N1CCN(c2ccccc2NC(=O)c2cccc3ccccc23)CC1 | -4.7 | -1.8 | 46.7* | -2.3
CN(C)c1ccc(-c2cc(O)c3ncccc3c2)cc1 | 0.1 | -5.3 | -2.4 | 35.6
C[C@H]1CCCCO[C@H](CN(C)S(=O)(=O)c2cn(C)cn2)[C@@H](C)CN([C@@H](C)CO)C(=O)c2cc(NC(=O)c3ccccc3)ccc2O1 | / | / | / | 2.5
Cc1ccc(S(=O)(=O)Nc2ccc3c(c2)C(=O)N([C@H](C)CO)C[C@@H](C)[C@@H](CN(C)C(=O)CCC(F)(F)F)OCCCC[C@H](C)O3)cc1 | / | / | / | -2.1
O=[N+]([O-])c1ccc(Oc2cccnc2)c([N+](=O)[O-])c1 | -1.4 | -5.6 | 37.0* | -4.7
Nc1nc2c(ncn2-c2ccccc2)c(=O)[nH]1 | -1.8 | -11.2 | -1.6 | 46.1*
COc1ccc(NC(=O)Nc2ccc3c(c2)C(=O)N([C@H](C)CO)C[C@H](C)[C@@H](CN(C)C(=O)C2CCCCC2)OCCCC[C@@H](C)O3)cc1 | / | / | / | -4.3
COc1ccc(-c2cnc3c(c2)C(=O)N([C@@H](C)CO)C[C@H](C)[C@@H](CN(C)C)O3)cc1 | / | / | / | 5.9
C/C(=N\NS(C)(=O)=O)c1ccccc1 | -0.7 | -4.4 | 94.0* | -7.1
O=C(Nc1ccc(Nc2ccccc2)cc1)c1cccc(F)c1 | 0.4 | -2.1 | 0.6 | 4.6
CC(C)(CN1CCCC1)NC(=O)C1CCC(=O)N(CCCN2CCOCC2)C1 (stereo not drawn) | 0.4 | -5.3 | 91.9* | -0.8
O=C(C(c1ccccc1)c1ccccc1)N1CCN(Cc2ccncc2)CC1 | -0.7 | / | -2.4 | -5.7
COCc1cn(CC[C@H]2CC[C@H](NC(=O)c3ccccc3)[C@@H](CO)O2)nn1 | / | / | / | -5.3
CCN1[C@@H]2c3ccc(-c4cccc(F)c4)c(=O)n3C[C@@H]2[C@@H](CO)[C@@H]1C(=O)N1CCCCC1 | / | / | / | 1.3
C=CCNC(=O)c1ccc2nc(-c3ccccc3)c(-c3ccccc3)nc2c1 | -2.7 | -5.3 | -0.9 | 3.5
C/C(=C\C(=O)O)C12CC3CC(CC(C3)C1)C2 | / | -4.6 | 30.9* | -4.8
CCCCNCc1cc(OCC)c(OCC(N)=O)cc1Br | -3.3 | -9.1 | 37.5* | 6.7
COc1ccc(S(=O)(=O)N2CC(C(=O)O)Oc3ccc(CC(=O)O)cc32)cc1 (stereo not drawn) | 0.6 | -4.7 | 37.9* | -24.7
C[C@H](CO)N1C[C@H](C)[C@H](CN(C)Cc2ccccc2)OCCCC[C@H](C)Oc2ccc(NC(=O)Nc3ccccc3)cc2C1=O | / | / | / | 7.5
Cc1noc(C)c1NC(=O)N[C@@H]1C=C[C@H](CC(=O)NCCCN(C)C)O[C@H]1CO | / | / | / | -0.9

Compound activity from PubChem.
